This note sets out measurements from ChEMBL document CHEMBL3102698, “New highly toxic bile acids derived from deoxycholic acid, chenodeoxycholic acid and lithocholic acid” (Bioorg Med Chem, 2014).

SMILES strings stand for the structures. The source made the active and inactive calls. No cut-off for these calls is given here.

Assay [1] deals with Caco-2. In words: Induction of necrosis in human Caco2 cells at 50 to 100 uM after 24 hrs by annexin V-FITC/propidium iodide staining-based flow cytometric analysis. It is filed as functional, cell-based. A digest of the protocol:
(§1)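 Cells grown to 80% confluence, exposed 24 h in serum-free medium, with vehicle-only controls. Harvested cells washed and resuspended in binding buffer, then stained with annexin V-FITC and propidium iodide 15 min at rt in the dark. Read by flow cytometry within 5 min. Annexin V−/PI+ cells scored necrotic and annexin V+ cells apoptotic; quadrant percentages reported.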
Background: In flow cytometry, cells or beads pass a laser one at a time.

Assay [2] is described as follows: Cytotoxicity against human HT1080 cells assessed as cell viability after 24 hrs by MTT assay. In kind it is functional, cell-based. As to conditions: HT-1080, 24 h. A digest of the protocol: (§2)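 Cells grown to 70% confluence (Caco-2 seeded 8 × 10^3/well, HT1080 12 × 10^4/well), serum-starved 1 h, then exposed 24 h serum-free to 0.1-1000 µM (DMSO ≤0.5%). MTT 0.5 mg/mL added for 3 h at 37 °C; formazan dissolved in DMSO, OD read at 540 nm. Viability taken as % of untreated OD. IC50 fitted from eight concentration levels, at least three experiments in triplicate.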

Assay [3] relates to HT-1080. In words: Induction of necrosis in human HT1080 cells at 50 to 100 uM after 24 hrs by annexin V-FITC/propidium iodide staining-based flow cytometric analysis. In kind it is functional, cell-based. In a few lines: as §1
Assay [4] has as its system Caco-2. As to the kind of experiment: Cytotoxicity against human Caco2 cells assessed as cell viability at 100 uM after 24 hrs by MTT assay in presence of antioxidant N-acetyl cysteine. It is filed as functional, cell-based. In a few lines: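 Caco-2 grown to 70% confluence, serum-starved 1 h, then treated 24 h serum-free with compound plus 1 mM NAC; DMSO vehicle at most 0.5%. MTT 0.5 mg/mL for 3 h at 37 °C, formazan dissolved in DMSO, OD 540 nm. Viability expressed as % of untreated cells; n = 3.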
On the technique in general: Formazan colour is commonly taken as a measure of viable cells.

The subject of assay [5] is Caco-2. As to the kind of experiment: Cytotoxicity against human Caco2 cells assessed as cell viability after 24 hrs by MTT assay. It is filed as functional, cell-based. As to conditions: Caco-2, 24 h. A digest of the protocol: as §2
The test system of assay [6] is Caco-2. As to the kind of experiment: Induction of ROS production in human Caco2 cells at 10 uM after 0.5 to 24 hrs by 2',7'-dichlorfluorescein-diacetate staining-based fluorescence assay. In kind it is functional, cell-based. A digest of the protocol:
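Caco-2 at 70-80% confluence exposed in serum-free medium for 30 min or 24 h (compounds 10 µM, natural bile acids 100 µM). Medium then replaced with 100 µM 2',7'-dichlorofluorescein diacetate for 30 min at 37 °C, cells washed with PBS, fluorescence read at ex 490/em 530 nm. Signal expressed relative to vehicle and corrected for MTT viability; n = 3.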

The subject of assay [7] is Caco-2. As to the kind of experiment: Cytotoxicity against human Caco2 cells assessed as cell viability at 10 uM after 24 hrs by MTT assay in presence of antioxidant N-acetyl cysteine. It is filed as functional, cell-based. In a few lines: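 MTT viability run on Caco-2 with and without 1 mM N-acetyl cysteine co-incubation. Compounds at 10 µM, natural bile acids at 100 µM, 24 h serum-free after 1 h serum starvation. MTT 0.5 mg/mL for 3 h at 37 °C, then DMSO solubilisation and OD at 540 nm, expressed as % of untreated; n = 3.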

The nature of assay [8]: Cytotoxicity against human HET-1A cells. In kind it is cell-based.
Assay [9] concerns HT-1080. As to the kind of experiment: Induction of apoptosis in human HT1080 cells at 3.125 to 100 uM after 24 hrs by annexin V-FITC/propidium iodide staining-based flow cytometric analysis. It is filed as functional, cell-based. A digest of the protocol:
(§3)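 Caco-2 or HT1080 grown to 80% confluence, then treated 24 h in serum-free medium (vehicle controls run in parallel) at seven concentrations. Cells collected, washed and resuspended in binding buffer, stained with annexin V-FITC plus propidium iodide for 15 min at rt in the dark, and analysed within 5 min. Quadrants scored: annexin+/PI− early apoptotic, double-positive late apoptotic, PI+ only dead.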

Assay [10] has as its system Caco-2. As to the kind of experiment: Induction of apoptosis in human Caco2 cells at 3.125 to 100 uM after 24 hrs by annexin V-FITC/propidium iodide staining-based flow cytometric analysis. It is filed as functional, cell-based. A digest of the protocol:
as §3

Assay [11] concerns Caco-2. As to the kind of experiment: Induction of necrosis in human Caco2 cells up to 500 uM after 24 hrs by annexin V-FITC/propidium iodide staining-based flow cytometric analysis. In kind it is functional, cell-based. In a few lines:
as §1

Assay [12] deals with HT-1080. In words: Induction of necrosis in human HT1080 cells up to 500 uM after 24 hrs by annexin V-FITC/propidium iodide staining-based flow cytometric analysis. In kind it is functional, cell-based. In a few lines: as §1
Assay [13] has as its system Caco-2. As to the kind of experiment: Cytotoxicity against human Caco2 cells assessed as cell viability at 50 uM after 24 hrs by MTT assay relative to control. In kind it is functional. As to conditions: Caco-2, 24 h, read-out: Activity.
Assay [14] relates to HT-1080. As to the kind of experiment: Induction of necrosis in human HT1080 cells at 3.125 to 100 uM after 24 hrs by annexin V-FITC/propidium iodide staining-based flow cytometric analysis. It is filed as functional, cell-based. In a few lines:
as §3

As for `C[C@H](CCC(=O)O)[C@H]1CC[C@H]2[C@@H]3CC[C@@H]4C[C@H](O)CC[C@]4(C)[C@H]3CC[C@]12C` [LITHOCHOLIC ACID], the outcome in the assay with Caco-2 [1] and in the assay on HT-1080 [3] was Active. The IC50 was 23 µM in [2] and 56 µM with Caco-2 [5]. The outcome with Caco-2 [4] was inactive.

As for `C[C@H](CCC(=O)NC1CC1)[C@H]1CC[C@H]2[C@@H]3[C@H](O)C[C@@H]4C[C@@H](N=[N+]=[N-])CC[C@]4(C)[C@H]3CC[C@]12C`, in the assay with Caco-2 [6], the outcome was Active. In addition, the IC50 in assay [2] turned out to be 3.2 µM; with Caco-2 [5], 7.6 µM. In the assay with Caco-2 [7], the outcome was inactive.

Consider `C[C@H](CCC(=O)O)[C@H]1CC[C@H]2[C@@H]3CC[C@@H]4C[C@@H](N=[N+]=[N-])CC[C@]4(C)[C@H]3C[C@H](O)[C@]12C`, for which, in [8], the EC50 was determined as 97 µM.

In turn, `C[C@H](CCC(N)=O)[C@H]1CC[C@H]2[C@@H]3CC[C@@H]4C[C@H](O)CC[C@]4(C)[C@H]3C[C@H](O)[C@]12C` registered an EC50 in assay [8] of 39 µM.

Regarding `C[C@H](CCC(=O)O)[C@H]1CC[C@H]2[C@@H]3CC[C@@H]4C[C@@H](N=[N+]=[N-])CC[C@]4(C)[C@H]3CC[C@]12C`, the IC50 in assay [2] is 21.3 µM; in the assay on Caco-2 [5], over 250 µM. Also, the outcome in the assay on HT-1080 [9] and in the assay on Caco-2 [10] was Active.

For the compound `C[C@H](CCC(=O)O)[C@H]1CC[C@H]2[C@@H]3[C@H](O)C[C@@H]4C[C@H](O)CC[C@]4(C)[C@H]3CC[C@]12C` [CHENODIOL], the IC50 in assay [2] turned out to be 130 µM; in the assay with Caco-2 [5] it was 106 µM. The outcome in the assay with Caco-2 [11] and in the assay with HT-1080 [12] was inactive.

As for `C[C@H](CCC(=O)NC1CC1)[C@H]1CC[C@H]2[C@@H]3CC[C@@H]4C[C@@H](N=[N+]=[N-])CC[C@]4(C)[C@H]3C[C@H](O)[C@]12C`, the IC50 in assay [2] amounted to 1.9 µM; in the assay on Caco-2 [5], 6.3 µM. Further, in the assay on Caco-2 [7], the outcome was inactive. In the assay on HT-1080 [9], the outcome was Active.

In the case of `C[C@H](CCC(=O)O)[C@H]1CC[C@H]2[C@@H]3[C@@H](O)C[C@@H]4C[C@H](O)CC[C@]4(C)[C@H]3CC[C@]12C`, the outcome with Caco-2 [4] was inactive.

With `C[C@H](CCC(=O)NCc1ccccc1)[C@H]1CC[C@H]2[C@@H]3CC[C@@H]4C[C@@H](N=[N+]=[N-])CC[C@]4(C)[C@H]3C[C@H](O)[C@]12C`, in the assay with Caco-2 [6], the result was Active. Besides, the IC50 was over 500 µM in [2] and over 1000 µM in the assay on Caco-2 [5].

As to `CCCNC(=O)CC[C@@H](C)[C@H]1CC[C@H]2[C@@H]3CC[C@@H]4C[C@@H](N=[N+]=[N-])CC[C@]4(C)[C@H]3C[C@H](O)[C@]12C`, the outcome in the assay with Caco-2 [6] was Active. Moreover, the IC50 in assay [2] stood at 6.3 µM. Besides, the viability at 50 µM with Caco-2 [13] was 60%.

Consider `C[C@H](CCC(N)=O)[C@H]1CC[C@H]2[C@@H]3CC[C@@H]4C[C@@H](N=[N+]=[N-])CC[C@]4(C)[C@H]3CC[C@]12C`, for which, in the assay on HT-1080 [14], the outcome was Active. Further, the IC50 is 13.1 µM in [2] and over 500 µM in the assay on Caco-2 [5].

`C[C@H](CCC(N)=O)[C@H]1CC[C@H]2[C@@H]3CC[C@@H]4C[C@H](N=[N+]=[N-])CC[C@]4(C)[C@H]3C[C@H](O)[C@]12C`: the outcome in the assay on Caco-2 [6] was Active. Moreover, the IC50 in assay [2] came out at 10 µM; with Caco-2 [5] it was 12.6 µM. Moreover, in the assay on Caco-2 [7], the result was inactive.

On to `C[C@H](CCC(N)=O)[C@H]1CC[C@H]2[C@@H]3[C@H](O)C[C@@H]4C[C@@H](N=[N+]=[N-])CC[C@]4(C)[C@H]3CC[C@]12C`, for which the outcome with Caco-2 [6] was Active. In addition, the IC50 came out at 6.9 µM in [2] and 9.8 µM in the assay with Caco-2 [5]. In the assay on Caco-2 [7], the outcome was inactive.

A word on the IC50: it is the concentration that gives 50% inhibition. The EC50 is the concentration at which the effect is half-maximal. High values mean lower potency in that assay, low ones higher potency in that assay.
